Assay [1] relates to CHO-AA8. Description: Ratio for chinese hamster AA8 cells to chinese hamster BER-mutant EM9 cells. It counts as functional, Cricetulus griseus.
The species named for the next assay is Cricetulus griseus. Description: Cytotoxicity against chinese hamster BER-mutant EM9 cells assessed as cell survival by clonogenic survival assay. The format is functional, cell-based. In outline: (§1)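 CHO lines from repair-proficient and repair-mutant backgrounds, grown in RPMI1640 with 10% FCS. Cells plated in triplicate at 400 cells/well and dosed 24 h later with a range of leinamycin concentrations. Colonies grew 14 days and were stained with 1% methylene blue in 50% ethanol. Dye was eluted in isopropanol with 0.4 M HCl and read at 595 nm for relative survival.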

The next assay concerns Xrs-5. Description: Cytotoxicity against chinese hamster kU86-mutant Xrs-5 cells assessed as cell survival by clonogenic survival assay. It counts as functional, cell-based. As to conditions: Cricetulus griseus. In outline: as §1
Assay [2] can be described thus: Cytotoxicity against chinese hamster NER-mutant UV135 cells assessed as cell survival by clonogenic survival assay. It counts as functional, cell-based. The following applies: Cricetulus griseus. In outline: as §1
A short description of assay [3]: Cytotoxicity against chinese hamster NER-mutant UV41 cells assessed as cell survival by clonogenic survival assay. It counts as functional, cell-based. As to conditions: Cricetulus griseus. In outline: as §1
For assay [4], the system named is CHO-AA8. Description: Cytotoxicity against chinese hamster AA8 cells assessed as cell survival by clonogenic survival assay. The format is functional, cell-based. As to conditions: Cricetulus griseus. In outline:
as §1

Assay [5] is described as follows: Cytotoxicity against human MiaPaCa cells assessed as potentiation of methoxyamine-mediated cytotoxicity by MTT assay. The format is functional, cell-based. The following applies: MIA PaCa-2. In outline: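 MiaPaCa cells in RPMI1640 with 10% FCS were given leinamycin alone or combined with methoxyamine, a BER inhibitor, tested alone up to 25 mM. Survival was measured by MTT, reading solubilised formazan at 595 nm, in triplicate with ±SE.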
(In general: Tetrazolium dyes change colour on reduction, which living cells bring about.)

A short description of assay [6]: Cytotoxicity against human MiaPaCa cells by MTT assay. The format is functional, cell-based. The following applies: MIA PaCa-2. In outline:
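MiaPaCa cells in RPMI1640 with 10% FCS were exposed to leinamycin. Viability was read by MTT reduction to formazan, with absorbance of solubilised formazan at 595 nm. Survival was determined in triplicate with ±SE.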

In assay [7] the test system is Nucleic Acid. Description: Induction of DNA cleavage in 32P-labeled oligomer duplex Sp25 DNA at 2 ug/ml to 100 ug/ml after 24 hrs by PAGE analysis without hot piperidine treatment. The format is nucleic-acid assay. In outline: (§2)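 5'-32P-end-labelled, gel-purified Sp25 duplex (100 fmol) was incubated with leinamycin at 37°C in 20 mM Tris-HCl pH 7.6, 20 mM NaCl, 1 mM DTT, with no piperidine step. Unreacted drug was removed on a G-10 column. Fragments were resolved on 16% urea-PAGE and quantified by phosphorimaging.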

Assay [8] has as its system Nucleic Acid. Description: Induction of DNA cleavage in 32P-labeled oligomer duplex Sp25 DNA at 2 ug/ml to 100 ug/ml after 24 hrs by PAGE analysis followed by hot piperidine treatment. It counts as nucleic-acid assay. The procedure, abridged:
(§3)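 5'-32P-end-labelled, gel-purified Sp25 duplex (100 fmol) was incubated with leinamycin at 37°C in 20 mM Tris-HCl pH 7.6, 20 mM NaCl, 1 mM DTT. Drug was removed on a G-10 column, then DNA was heated 30 min in 1 M piperidine. Products were run on 16% urea-PAGE and quantified by phosphorimaging.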

Assay [9] concerns Nucleic Acid. Description: Induction of DNA cleavage in 32P-labeled oligomer duplex Sp25 DNA up to 24 hrs by PAGE analysis without hot piperidine treatment. The format is nucleic-acid assay. The procedure, abridged:
as §2

Assay [10] concerns Nucleic Acid. Description: Induction of DNA cleavage in 32P-labeled oligomer duplex Sp25 DNA after 8 hrs by PAGE analysis with hot piperidine treatment. It counts as nucleic-acid assay. In outline: as §3
Assay [11] in a line: Cytotoxicity against chinese hamster NER-mutant UV5 cells assessed as cell survival by clonogenic survival assay. The format is functional, cell-based. The following applies: Cricetulus griseus. The procedure, abridged: as §1
The test system of assay [12] is Nucleic Acid. Description: Inhibition of Leinamycin-induced strand breaks in 32P-labeled 25-bp oligomer duplex Sp25 DNA after 24 hrs by PAGE analysis followed by hot piperidine treatment. It counts as nucleic-acid assay. In outline:
(§4)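 5'-32P-end-labeled duplex Sp25 (100 fmol), gel-purified, incubated at 37°C for 24 h with leinamycin, Fe(II)-bleomycin or 1 mM MMS plus increasing methoxyamine in 20 mM Tris–HCl pH 7.6, 20 mM NaCl, 1 mM DTT; drug removed on Sephadex G-10; then 1 M piperidine, 90°C, 30 min; 16% urea–acrylamide gel, PhosphorImager quantification.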

Assay [13] has as its system Nucleic Acid. Description: Inhibition of Leinamycin-induced strand breaks in 32P-labeled 25-bp oligomer duplex Sp25 DNA after 24 hrs by PAGE analysis without hot piperidine treatment. It counts as nucleic-acid assay. The procedure, abridged: (§5)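 5'-32P-end-labeled Sp25 duplex (100 fmol) exposed at 37°C for 24 h to leinamycin, Fe(II)-bleomycin or 1 mM MMS with rising methoxyamine levels in 20 mM Tris–HCl pH 7.6, 20 mM NaCl, 1 mM DTT; unreacted drug removed by Sephadex G-10; no piperidine step; denaturing 16% urea–acrylamide gel, PhosphorImager scan.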

Assay [14] in a line: Potentiation of leinamycin-induced cytotoxicity in human MiaPaCa cells by MTT assay. It counts as functional. In outline: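 MiaPaCa cells grown in RPMI1640 with 10% FCS, exposed to methoxyamine (up to 25 mM), leinamycin or both; viability by MTT reduction, formazan solubilized and read at 595 nm; triplicate determinations, bars ±SE.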
The subject of assay [15] is Nucleic Acid. Description: Inhibition of Leinamycin-induced strand breaks in 32P-labeled 25-bp oligomer duplex Sp25 DNA at 1mM by PAGE analysis followed by hot piperidine treatment. It counts as nucleic-acid assay. In outline: as §4
The subject of assay [16] is Nucleic Acid. Description: Inhibition of methylmethanesulfonate-induced strand breaks in 32P-labeled 25-bp oligomer duplex Sp25 DNA at 1 mM after 24 hrs by PAGE analysis followed by hot piperidine treatment. The format is nucleic-acid assay. The procedure, abridged: as §4
For assay [17], the system named is Nucleic Acid. Description: Inhibition of bleomycin-induced strand breaks in 32P-labeled 25-bp oligomer duplex Sp25 DNA at 1 mM after 24 hrs by PAGE analysis followed by hot piperidine treatment. It counts as nucleic-acid assay. The procedure, abridged:
as §4

Assay [18] relates to Nucleic Acid. Description: Inhibition of leinamycin-induced strand breaks in 32P-labeled 25-bp oligomer duplex Sp25 DNA at 1mM after 24 hrs by PAGE analysis without hot piperidine treatment. It counts as nucleic-acid assay. The procedure, abridged: as §5
Assay [19] relates to Nucleic Acid. Description: Inhibition of bleomycin-induced strand breaks in 32P-labeled 25-bp oligomer duplex Sp25 DNA at 1 mM by PAGE analysis without hot piperidine treatment. The format is nucleic-acid assay. The procedure, abridged: as §5
For assay [20], the system named is Nucleic Acid. Description: Inhibition of methyl methanesulfonate-induced strand breaks in 32P-labeled 25-bp oligomer duplex Sp25 DNA at 1 mM by PAGE analysis without hot piperidine treatment. The format is nucleic-acid assay. In outline:
as §5

The structures appear in SMILES notation. In brackets after ≈: the same amount, converted by molar mass. Activity calls are given as the source filed them. No cut-off for these calls is given here.

One may read the IC50 as the concentration needed to halve the response being measured. As to `C/C1=C\[C@@H](O)C(=O)/C=C/C=C\c2csc(n2)[C@@H](C)NC(=O)C[C@@]2(CC1)[S+]([O-])SC(=O)[C@]2(C)O` (some centres not stated) [LEINAMYCIN], the Ratio with CHO-AA8 [1] was over 3. Besides, the result in the assay listed under Cricetulus griseus, in the assay on Xrs-5, with Nucleic Acid [9] and in the assay with Nucleic Acid [10] was Active. Moreover, the IC50 was 2 ng/mL (≈ 3.92 nM) in [2]; 3 ng/mL (≈ 5.87 nM) in [3]; 10 ng/mL (≈ 19.6 nM) in the assay on CHO-AA8 [4]; 15 ng/mL in [5]; 40 ng/mL (≈ 78.3 nM) in assay [6]; 3 ng/mL (≈ 5.87 nM) in assay [11]. Moreover, the Activity entry with Nucleic Acid [7] and in the assay on Nucleic Acid [8] was “Dose-dependent effect” in each case.

Take `CON` [METHOXYAMINE]: the result with Nucleic Acid [12] and in the assay with Nucleic Acid [13] was Active. The “fold change (FC)” value in assay [14] is given as 2.5. Besides, the outcome in the assay with Nucleic Acid [15], with Nucleic Acid [16], in the assay with Nucleic Acid [17], in the assay on Nucleic Acid [18], in the assay with Nucleic Acid [19] and in the assay on Nucleic Acid [20] was inactive.

The values are drawn from ChEMBL document CHEMBL2203121, “DNA cleavage induced by antitumor antibiotic leinamycin and its biological consequences” (Bioorg Med Chem, 2012).
